{"source": "ChEMBL document CHEMBL1156461", "about": "“Selective chemical probe inhibitor of Stat3, identified through structure-based virtual screening, induces antitumor activity” (Proc Natl Acad Sci U S A, 2007)", "key": {"NIH3T3 [1]": {"tested_on": "NIH3T3", "assay": "Inhibition of Stat3 activation in v-Src expressing mouse NIH3T3 cells at 100 uM", "assay_type": "functional, cell-based", "details": "TDE = time-dependent effect", "procedure,_shortened": "(§1)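 Cells with constitutively active Stat3 were treated with compound or 0.05% DMSO (up to 24 h). Nuclear extracts were then assayed for Stat3 DNA binding by EMSA with 32P-labeled hSIE probe.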"}, "NIH3T3 [2]": {"tested_on": "NIH3T3", "assay": "Inhibition of v-Src mediated Stat3-independent pLucSRE luciferase […] induction in mouse NIH3T3 cells at 100 uM after 24 hrs", "assay_type": "functional, cell-based", "procedure,_shortened": "(§2)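 NIH 3T3 fibroblasts were cotransfected with a v-Src plasmid and either the Stat3-dependent pLucTKS3 or the Stat3-independent pLucSRE reporter. At 24 h post-transfection, cells got 100 μM compound or 0.05% DMSO for another 24 h. Luciferase was read in cytosolic extracts.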"}, "MDA-MB-231 [3]": {"tested_on": "MDA-MB-231", "assay": "Induction of apoptosis in human MDA-MB-231 cells at 100 uM after 24 hrs", "assay_type": "functional", "procedure,_shortened": "(§3)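 Cells were transfected with Stat3C or the Stat3 SH2 domain, mock-transfected, or left untransfected. After 24 h they received 100 μM compound or 0.05% DMSO for a further 24 h. Annexin V binding with flow cytometry gave percent apoptosis.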"}, "MDA-MB-231 [4]": {"tested_on": "MDA-MB-231", "assay": "Reduction of cyclin D1 gene expression in human MDA-MB-231 cells at 100 uM after 48 hrs", "assay_type": "functional, cell-based"}, "MDA-MB-435 [5]": {"tested_on": "MDA-MB-435", "assay": "Cytotoxicity against human MDA-MB-435 cells expressing constitutively active Stat3 at >300 uM"}, "MDA-MB-468 [6]": {"tested_on": "MDA-MB-468", "assay": "Growth inhibition of human […] at 100 uM after 4 days by trypan blue exclusion assay", "assay_type": "functional, cell-based"}, "MDA-MB-231 [7]": {"tested_on": "MDA-MB-231", "assay": "Reduction of Bcl-xL gene expression in human MDA-MB-231 cells at 100 uM after 48 hrs", "assay_type": "functional, cell-based"}, "NIH3T3 [8]": {"tested_on": "NIH3T3", "assay": "Reduction of survivin gene expression in v-Src transfected mouse NIH3T3 cells at 100 uM after 48 hrs", "assay_type": "functional, cell-based"}, "NIH3T3 [9]": {"tested_on": "NIH3T3", "assay": "Reduction of cyclin D1 gene expression in v-Src transfected mouse NIH3T3 cells at 100 uM after 48 hrs", "assay_type": "functional, cell-based"}, "NIH3T3 [10]": {"tested_on": "NIH3T3", "assay": "Growth inhibition of mouse NIH3T3 cells expressing v-Src at 100 uM for every 3 days by soft-agar colony-formation assay", "assay_type": "functional, cell-based", "procedure,_shortened": "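Soft-agar colony formation in six-well dishes. Compound in medium was added from 1 day after seeding and re-added every 3 days until large colonies appeared. Untreated wells served as control.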"}, "MDA-MB-231 [11]": {"tested_on": "MDA-MB-231", "assay": "Reduction of survivin gene expression in human MDA-MB-231 cells at 100 uM after 48 hrs", "assay_type": "functional, cell-based"}, "MDA-MB-231 [12]": {"tested_on": "MDA-MB-231", "assay": "Induction of apoptosis in mock pcDNA3 transfected human MDA-MB-231 cells at 100 uM after 24 hrs", "assay_type": "functional", "procedure,_shortened": "as §3"}, "MDA-MB-468 [13]": {"tested_on": "MDA-MB-468", "assay": "Inhibition of Stat3 activation in human MDA-MB-468 cells at 100 uM after 24 hrs", "assay_type": "functional, cell-based", "procedure,_shortened": "as §1"}, "NIH3T3 [14]": {"tested_on": "NIH3T3", "assay": "Reduction of pTyr-705 Stat3 level in v-Src expressing mouse NIH3T3 cells at 100 uM after 24 hrs", "assay_type": "functional, cell-based"}, "NIH3T3 [15]": {"tested_on": "NIH3T3", "assay": "Inhibition of Stat3-dependent pLucTKS3 luciferase […] induction in v-Src oncoprotein expressing mouse NIH3T3 cells co-transfected with pLucTKS3 at 100 uM after 24 hrs", "assay_type": "functional, cell-based", "procedure,_shortened": "as §2"}, "MDA-MB-231 [16]": {"tested_on": "MDA-MB-231", "assay": "Induction of apoptosis in Stat3 SH2 domain transfected human MDA-MB-231 cells at 100 uM after 24 hrs", "assay_type": "functional, cell-based", "procedure,_shortened": "as §3"}, "MDA-MB-231 [17]": {"tested_on": "MDA-MB-231", "assay": "Growth inhibition of human […] at 100 uM after 4 days by trypan blue exclusion assay", "assay_type": "functional, cell-based"}, "MDA-MB-231 [18]": {"tested_on": "MDA-MB-231", "assay": "Inhibition of Stat3 activation in human MDA-MB-231 cells at 100 uM after 24 hrs", "assay_type": "functional, cell-based", "procedure,_shortened": "as §1"}, "MDA-MB-231 [19]": {"tested_on": "MDA-MB-231", "assay": "Antitumor activity against human MDA-MB-231 cells expressing active Stat3 xenografted in mouse at 5 mg/kg, iv for every 3 days for 2 weeks", "assay_type": "functional, organism-based", "parameters": "dose 5 mg/kg", "procedure,_shortened": "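Female athymic nude mice (six weeks old) received 5 × 10^6 MDA-MB-231 cells s.c. in the left flank in PBS. Once tumors reached 3 mm diameter (5–10 days), animals were stratified to equal mean tumor size and dosed i.v. at 5 mg/kg every 2 or 3 days for 2 weeks against vehicle. Tumors were measured every 2–3 days.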"}, "MDA-MB-231 [20]": {"tested_on": "MDA-MB-231", "assay": "Reduction of apoptosis in Stat3 transfected human MDA-MB-231 cells at 100 uM after 24 hrs", "assay_type": "functional, cell-based"}, "MDA-MB-435 [21]": {"tested_on": "MDA-MB-435", "assay": "Growth inhibition of human MDA-MB-435 cells expressing v-Src at 100 uM after 4 days by trypan blue exclusion assay", "assay_type": "functional, cell-based"}, "MDA-MB-435 [22]": {"tested_on": "MDA-MB-435", "assay": "Inhibition of Stat3 activation in human MDA-MB-435 cells at 100 uM after 24 hrs", "assay_type": "functional, cell-based", "procedure,_shortened": "as §1"}, "NIH3T3 [23]": {"tested_on": "NIH3T3", "assay": "Reduction of Bcl-xL gene expression in v-Src transfected mouse NIH3T3 cells at 100 uM after 48 hrs", "assay_type": "functional, cell-based"}, "NIH3T3 [24]": {"tested_on": "NIH3T3", "assay": "Growth inhibition of mouse NIH3T3 cells expressing v-Src at 100 uM after 4 days by trypan blue exclusion assay", "assay_type": "functional, cell-based"}, "MDA-MB-231 [25]": {"tested_on": "MDA-MB-231", "assay": "Induction of apoptosis in Stat3C transfected human MDA-MB-231 cells at 100 uM after 24 hrs", "assay_type": "functional, cell-based", "procedure,_shortened": "as §3"}, "MDA-MB-435 [26]": {"tested_on": "MDA-MB-435", "assay": "Induction of apoptosis in human MDA-MB-435 cells expressing active Stat3 at 30 to 100 uM after 48 hrs", "assay_type": "functional, cell-based", "procedure,_shortened": "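Proliferating cells were exposed to compound or 0.05% DMSO for 48 h, then detached. Percent apoptosis was quantified by annexin V binding and flow cytometry.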"}}, "note": "Calls of active or inactive are those of the source. The calls are words filed in the database; no cut-off is given here.", "data": [{"smiles": "Cc1ccc(S(=O)(=O)OCC(=O)Nc2ccc(C(=O)O)c(O)c2)cc1", "values": [{"measurement": "Activity", "setting": "NIH3T3 [1]", "value": "tde"}, {"measurement": "Activity", "setting": "NIH3T3 [2]", "value": "inactive"}, {"measurement": "Activity", "setting": "MDA-MB-231 [3]", "value": 50, "unit": "%"}, {"measurement": "Activity", "setting": "MDA-MB-231 [4]", "value": "Active"}, {"measurement": "Activity", "setting": "MDA-MB-435 [5]", "value": "Toxic"}, {"measurement": "Activity", "setting": "MDA-MB-468 [6]", "value": "Active"}, {"measurement": "Activity", "setting": "MDA-MB-231 [7]", "value": "Active"}, {"measurement": "Activity", "setting": "NIH3T3 [8]", "value": "Active"}, {"measurement": "Activity", "setting": "NIH3T3 [9]", "value": "Active"}, {"measurement": "Activity", "setting": "NIH3T3 [10]", "value": "Active"}, {"measurement": "Activity", "setting": "MDA-MB-231 [11]", "value": "Active"}, {"measurement": "Activity", "setting": "MDA-MB-231 [12]", "value": 50, "unit": "%"}, {"measurement": "Activity", "setting": "MDA-MB-468 [13]", "value": "Active"}, {"measurement": "Activity", "setting": "NIH3T3 [14]", "value": "Active"}, {"measurement": "Activity", "setting": "NIH3T3 [15]", "value": "Dose-dependent effect"}, {"measurement": "Activity", "setting": "MDA-MB-231 [16]", "value": "Active"}, {"measurement": "Activity", "setting": "MDA-MB-231 [17]", "value": "Active"}, {"measurement": "Activity", "setting": "MDA-MB-231 [18]", "value": "Active"}, {"measurement": "Activity", "setting": "MDA-MB-231 [19]", "value": "Active"}, {"measurement": "Activity", "setting": "MDA-MB-231 [20]", "value": "Active"}, {"measurement": "Activity", "setting": "MDA-MB-435 [21]", "value": "Active"}, {"measurement": "Activity", "setting": "MDA-MB-435 [22]", "value": "Active"}, {"measurement": "Activity", "setting": "NIH3T3 [23]", "value": "Active"}, {"measurement": "Activity", "setting": "NIH3T3 [24]", "value": "Active"}, {"measurement": "Activity", "setting": "MDA-MB-231 [25]", "value": "Active"}, {"measurement": "Activity", "setting": "MDA-MB-435 [26]", "value": "Active"}]}]}
